# RGS4 inh = inhibitors of human RGS4. HEK293 M3R/RGS4 inducible, Fluo-4 calcium flux; active compounds read high; triggered by carbachol at its EC20. B-score at 10 µM. P49798. hit rate 0.45% among 310,000. AID 463165;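 active = B-score, a plate-corrected calcium signal, over three deviations above library mean, with baseline fluorescence within five deviations of library mean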;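 also: RGS4 expression induced by doxycycline in cells with stable M3 receptor; B-score is computed from the integrated fluorescence ratio over baseline after carbachol; higher B-score means a larger calcium signal and so more RGS4 inhibition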
# Target sequence (P49798 whole entry, looked up): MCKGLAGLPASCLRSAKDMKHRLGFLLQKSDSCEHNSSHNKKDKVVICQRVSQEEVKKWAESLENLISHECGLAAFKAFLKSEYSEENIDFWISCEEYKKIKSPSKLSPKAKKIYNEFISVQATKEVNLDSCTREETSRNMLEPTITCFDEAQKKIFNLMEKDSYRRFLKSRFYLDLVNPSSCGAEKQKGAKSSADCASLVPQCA
# MrgX1 antagonist = blocks BAM8-22 activation of human MrgX1 receptor; AID 588676; Q96LB2; hit rate 1.3% among 310,000; B-score at 10 µM; MRGX1-HEK293 calcium flux, Fluo-4, BAM8-22 antagonism; active compounds read low;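 active = calcium-response B-score plate-corrected more than 3 library SD below zero, starting fluorescence within 5 deviations, no agonist response on first addition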;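 also: peak minus trough fluorescence over baseline after final BAM8-22 challenge near maximal dose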
# Target sequence (Q96LB2 whole entry, looked up): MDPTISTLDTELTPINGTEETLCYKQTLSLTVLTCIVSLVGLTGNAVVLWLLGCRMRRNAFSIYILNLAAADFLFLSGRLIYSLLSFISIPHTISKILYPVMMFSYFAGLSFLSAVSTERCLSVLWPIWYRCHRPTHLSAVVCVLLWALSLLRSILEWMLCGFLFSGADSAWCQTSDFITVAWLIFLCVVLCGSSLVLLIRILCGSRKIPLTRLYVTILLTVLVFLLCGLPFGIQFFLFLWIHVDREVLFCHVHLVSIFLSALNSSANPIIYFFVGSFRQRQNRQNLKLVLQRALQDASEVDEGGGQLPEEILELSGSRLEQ
# MrgX1 ag = agonists of human MrgX1 receptor; MrgX1-HEK293 cells, Fluo-4 calcium fluorescence, agonist mode; active compounds read high; Q96LB2; B-score at 10 µM; hit rate 0.44% among 310,000;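 active = calcium response B-score plate-corrected fluorescence ratio at least 3 library SD, with starting fluorescence B-score inside 5 SD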
#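 Material: MrgX1-expressing HEK293 cells / Dosing: compound as first of three additions / Incubation: overnight seeding, then 1 h dark dye loading / Signal: Fluo-4 NW calcium fluorescence / Evaluation: B-scored fluorescence response ratio / Benchmarks: positive and negative control wells on each plate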
# MrgX1 allo act = allosterically activates human MrgX1 receptor signaling; MrgX1-HEK293, Fluo-4 calcium flux, FDSS; active compounds read high; B-score at 10 µM; hit rate 0.63% among 310,000; AID 588675;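 active = plate-corrected calcium response at least 3 library SD above typical, normal starting fluorescence, not activating the receptor alone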;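 also: compound read alongside a low EC10 to EC30 dose of BAM8-22 agonist; peak minus trough fluorescence over baseline measured at the second addition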
# RGS4 act = potentiators or activators of RGS4 | HEK293 M3R/inducible RGS4, carbachol calcium flux Fluo4; active compounds read low | hit rate 0.92% among 310,000 | B-score at 10 µM;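 active = B-score of the integrated calcium signal more than 4 SD below the library mean, with starting fluorescence not abnormally high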;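 also: negative B-score means reduced calcium response which marks RGS4 activation or potentiation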
#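 System – HEK293 FlpIn-TREx cells, stable M3R, doxycycline-inducible RGS4 · Reagent – ECmax carbachol challenge · Times – compound preincubation 20 min at room temperature before agonist · Technique – Fluo4 fluorescence kinetic imaging of calcium · Measure – B score of integrated Fluo4 ratio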
# RGS4 act valid = RGS4 activation, validation assay; shares compounds with RGS4 act; HEK293 M3R/RGS4 inducible, carbachol calcium flux Fluo4; inhibition, % at 10 µM; hit rate 89% among 1,100;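 active = inhibition above 3 SD of the buffer control wells, cut at about 41% in these data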;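 also: signal is the integrated peak-minus-minimum Fluo4 fluorescence over baseline ratio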
# M3R Ca counter = activity in cells without induced RGS4 expression; hit rate 82% among 1,100; AID 602283; HEK293 M3R non-induced RGS4, Fluo4 calcium flux; after carbachol challenge at its EC90; inhibition, % at 10 µM; shares compounds with RGS4 act;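 active = inhibition exceeding 3 SD of buffer-only control wells, cut at about 26% in these data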;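 also: percent drop in integrated peak-minus-baseline over baseline Fluo4 ratio after carbachol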
# Numbers without * were called inactive; i = inactive; · = no result given. Rows were chosen to be rich in hits. Some 3.5% of all compounds tested hit in one or more screens of this group.
SMILES,RGS4 inh,MrgX1 antagonist,MrgX1 ag,MrgX1 allo act,RGS4 act,RGS4 act valid,M3R Ca counter
COc1ccc(-c2csc(NC(=O)CSc3nc(C)cs3)n2)cc1,i,i,i,i,i,·,·
O=C(NC1CCCCC1)N1CCSC1=Nc1ccccc1,i,i,i,i,-8.2*,80*,43*
COc1ccc(C(c2nnnn2Cc2cccs2)N2CCN(c3ccccc3F)CC2)cc1 (centres undefined),i,i,i,i,-7.6*,0,0
CS(=O)(=O)c1ccc2nc(NC(=O)c3ccc(Cn4cc(Br)cn4)o3)sc2c1,i,i,i,i,-8.8*,63*,0
Cc1cc(=O)[nH]c2nnc(-c3ccc(Br)cc3)n12,i,i,i,i,i,·,·
Cc1cccc2cc3c(N)c(C(=O)Nc4ccc(N5CCOCC5)cc4)sc3nc12,i,-5.4*,i,i,-11*,92*,74*
CC(=O)c1ccc(N2CCN(CC(O)COC(c3ccccc3)c3ccccc3)CC2)cc1 (centres undefined),i,i,i,i,-7.7*,62*,84*
CCOc1ccc(Cc2n[nH]c(=S)n2Cc2ccccc2)cc1,i,i,i,i,-8.8*,61*,84*
COC(=O)c1ccc(/C=N/n2c(C)nc3ccccc3c2=O)cc1,i,i,i,i,i,·,·
CC(C)(C)OC(=O)NOCC(=O)N(Cc1ccccc1)CC(O)COc1ccccc1 (centres undefined),i,i,i,i,i,·,·
Nc1nnc(SCC(=O)Nc2ccc(N3CCOCC3)c(Cl)c2)s1,i,i,i,i,i,·,·
O=C1CCCN1S(=O)(=O)c1ccccc1,i,i,i,i,-7.9*,50*,0
COc1ccc2c(c1)C=C([C@@H]1C[C@H]3CN(c4ccccc4)C(=O)[C@]34CCCN14)CO2,i,i,i,i,-10*,70*,84*
Cc1ccc(N(Cc2ccc([N+](=O)[O-])cc2)C(=O)c2ccco2)cc1C,i,i,i,i,-11*,88*,40*
Cc1cc(NC(=O)CC#N)n(-c2ccccc2)n1,i,i,i,i,i,·,·
CCOC(=O)c1cnc(Nc2nc3ccccc3o2)nc1CSC(=S)N(CC)CC,i,i,i,i,i,·,·
O=C(c1ccc2c(c1)OCO2)C1CCCN(C2CCN(CCc3ccccc3)CC2)C1 (centres undefined),i,i,i,i,-13*,87*,55*
Cc1nn(-c2cccc(Cl)c2)c2nc(-c3ccco3)cc(C(=O)O)c12,i,i,i,i,i,·,·
O=C(Nc1ccccc1N1CCN(C(=O)c2ccccc2)CC1)c1ccc(Br)o1,i,i,i,i,-7.8*,48*,0
Cc1nc2c(o1)CCc1ccccc1C2N1CCN(C)CC1 (centres undefined),i,i,i,i,-11*,95*,91*
CCOc1ccc(-n2nc(C(=O)NC3CCCCC3)c3ccccc3c2=O)cc1,i,i,i,i,i,·,·
CCOc1ccc(Br)cc1C1C(C(=O)OC)=C(N)Oc2cc(N(C)C)ccc21 (centres undefined),i,i,i,i,-9.2*,92*,69*
Oc1ccc(Cl)cc1CNCC1CCCCC1,·,i,i,i,·,·,·
COc1cc(CNCc2cccs2)ccc1OCC(=O)NC(C)(C)C,i,i,i,i,-8*,46*,84*
COc1ccc(/C=N/NC(=O)c2cc(C(C)(C)C)[nH]n2)cc1COc1ccc(F)cc1F,i,i,i,i,-12*,74*,27*
SMILES,RGS4 inh,MrgX1 antagonist,MrgX1 ag,MrgX1 allo act,RGS4 act,RGS4 act valid,M3R Ca counter
c1cc2c3c(cccc3c1)NC1(CCCCCC1)N2,i,i,i,i,i,·,·
C/C(=N\NC(=O)c1c(Cl)c(C)nn1C)c1cccc(NC(=O)C2CCCC2)c1,i,i,i,i,i,·,·
Cc1cc(Cn2nc(C(=O)NCC3CC3)cc2-c2ccccc2)on1,i,i,i,i,i,·,·
O=C(Nc1ccccn1)c1cc2ccccc2cc1O,i,i,i,i,i,·,·
Cc1ccc(NC(=O)c2cc(C(C)(C)C)nn2Cc2ccccc2)cc1,i,i,i,i,-7.6*,95*,82*
CCC(=O)c1ccc(OCC(O)CNCCc2ccc(Cl)cc2)cc1 (centres undefined),i,i,i,i,i,·,·
COc1ccc(C(=O)NC(C)(C)C)cc1S(=O)(=O)N1CCCC1,i,i,i,i,i,·,·
Cc1ccc(Cl)cc1NC1=NC(=S)N(C(C)C)C12CCCCC2,i,i,i,i,-8.3*,80*,41*
Cc1n(C)c2cc(Cl)ccc2[n+]1Cc1ccccc1,i,i,i,i,i,·,·
CC(=O)Nc1ccc(Nc2cc(C)nc3c(-c4ccc(Cl)cc4)cnn23)cc1,i,i,i,i,i,·,·
Cc1csc(NC(=O)c2cc(-c3ccccc3)nc3ccccc23)n1,i,i,i,i,-7.8*,86*,43*
CCOC(=O)c1cnc2ccc(OCC)cc2c1N1CCN(c2ccccc2OC)CC1,i,i,i,i,-9.1*,93*,93*
Cc1ccccc1NC(=S)c1ccc2ccccc2n1,i,i,i,i,i,·,·
COc1cc(CNCc2ccc(OC)cc2OC)cc(OC)c1,i,i,i,i,i,·,·
COc1ccc(OC)c2c1C(=O)C(Cl)=C(Cl)C2=O,i,i,i,i,-8.2*,80*,65*
Cc1cc(N2CCCCCC2)nc2ccccc12,i,i,i,i,-10*,92*,48*
C/C(=N\NC(=O)c1ccc(CN2CCc3ccccc3C2)cc1)c1ccccc1O,i,-5*,i,i,-14*,94*,96*
COc1ccc(S(=O)(=O)N2CCCC(C(=O)N3CCOCC3)C2)cc1C (centres undefined),i,i,i,i,i,·,·
CC(O)CN(C)CC/C=C1/c2ccccc2CSc2ccccc21 (centres undefined),i,i,i,i,-7.9*,73*,84*
COC(=O)c1ccc(N=NNc2cccc(Br)c2)cc1,·,i,i,i,·,·,·

# High-throughput results as filed in PubChem.
